Columns and labels:
Cytochrome P450 3A4 = Cytochrome P450 3A4 (Homo sapiens, UniProt P08684); assay: Inhibition of recombinant CYP3A4 (unknown origin) expressed in baculovirus-infected insect microsomes; format: ADME, Microsome
Procedure, shortened: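 Recombinant CYP3A4 in baculovirus-infected insect microsomes (Supersomes), assayed following the supplier's protocol.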

Aromatase = molecular target: T1, Aromatase (Homo sapiens, UniProt P11511); assay: Inhibition of CYP19 in human placental microsomes using [1beta-3H]androstenedione as substrate by 3H2O-method; parameters: species or system Placenta
T1 sequence (P11511 whole entry): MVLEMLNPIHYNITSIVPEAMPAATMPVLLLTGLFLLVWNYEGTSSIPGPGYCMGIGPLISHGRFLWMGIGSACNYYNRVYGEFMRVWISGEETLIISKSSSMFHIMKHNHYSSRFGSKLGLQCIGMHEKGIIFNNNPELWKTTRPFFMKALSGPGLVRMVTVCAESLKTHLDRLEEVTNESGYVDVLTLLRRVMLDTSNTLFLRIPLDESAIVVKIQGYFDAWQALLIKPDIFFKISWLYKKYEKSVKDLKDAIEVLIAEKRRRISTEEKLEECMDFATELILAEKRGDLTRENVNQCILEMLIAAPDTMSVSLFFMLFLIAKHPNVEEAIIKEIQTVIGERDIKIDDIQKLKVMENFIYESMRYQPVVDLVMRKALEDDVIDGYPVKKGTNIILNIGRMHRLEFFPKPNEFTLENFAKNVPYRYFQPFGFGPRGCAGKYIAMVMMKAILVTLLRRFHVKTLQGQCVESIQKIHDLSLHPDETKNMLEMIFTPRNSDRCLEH
Procedure, shortened: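 Human placental microsomes as the aromatase source. Product formation was read by the 3H2O release method with [1β-3H]androstenedione at 500 nM as substrate.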

Homo sapiens = organism: Homo sapiens; assay: Selectivity factor, ratio of IC50 for human CYP11B1 to IC50 for human CYP11B2
[1] = molecular target: T2, Steroid 17-alpha-hydroxylase/17,20 lyase (Homo sapiens, UniProt P05093); assay: Inhibition of human CYP17 expressed in Escherichia coli using 1,2[3H]-progesterone as substrate at 2000 nM in presence of NADPH relative to control; settings: read-out: INH
T2 sequence (P05093 whole entry): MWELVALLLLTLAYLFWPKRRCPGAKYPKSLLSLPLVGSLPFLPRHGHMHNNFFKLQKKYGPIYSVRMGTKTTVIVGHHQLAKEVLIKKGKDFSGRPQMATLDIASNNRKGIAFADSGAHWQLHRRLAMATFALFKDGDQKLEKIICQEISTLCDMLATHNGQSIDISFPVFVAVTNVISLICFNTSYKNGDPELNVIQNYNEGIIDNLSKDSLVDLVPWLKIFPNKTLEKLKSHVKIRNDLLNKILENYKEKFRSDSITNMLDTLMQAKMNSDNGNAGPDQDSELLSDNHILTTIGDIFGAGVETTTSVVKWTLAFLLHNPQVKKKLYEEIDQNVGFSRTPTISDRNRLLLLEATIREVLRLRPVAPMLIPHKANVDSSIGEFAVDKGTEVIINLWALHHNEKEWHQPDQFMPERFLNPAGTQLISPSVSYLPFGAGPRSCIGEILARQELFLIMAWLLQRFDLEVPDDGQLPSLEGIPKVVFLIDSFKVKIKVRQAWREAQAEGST

[2] = molecular target: T2, Steroid 17-alpha-hydroxylase/17,20 lyase; assay: Inhibition of human CYP17 expressed in Escherichia coli using 1,2[3H]-progesterone as substrate in presence of NADPH
Procedure, shortened: (§1)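 Human CYP17 was recombinantly expressed in E. coli. The substrate was progesterone at 25 µM, with NADPH as cofactor.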

[3] = molecular target: T3, Cytochrome P450 11B1, mitochondrial (Homo sapiens, UniProt P15538); assay: Inhibition of human CYP11B1 expressed in hamster V79MZh cells using [1,2-3H]-11-deoxycorticosterone as substrate; format: cell-based
T3 sequence (P15538 whole entry): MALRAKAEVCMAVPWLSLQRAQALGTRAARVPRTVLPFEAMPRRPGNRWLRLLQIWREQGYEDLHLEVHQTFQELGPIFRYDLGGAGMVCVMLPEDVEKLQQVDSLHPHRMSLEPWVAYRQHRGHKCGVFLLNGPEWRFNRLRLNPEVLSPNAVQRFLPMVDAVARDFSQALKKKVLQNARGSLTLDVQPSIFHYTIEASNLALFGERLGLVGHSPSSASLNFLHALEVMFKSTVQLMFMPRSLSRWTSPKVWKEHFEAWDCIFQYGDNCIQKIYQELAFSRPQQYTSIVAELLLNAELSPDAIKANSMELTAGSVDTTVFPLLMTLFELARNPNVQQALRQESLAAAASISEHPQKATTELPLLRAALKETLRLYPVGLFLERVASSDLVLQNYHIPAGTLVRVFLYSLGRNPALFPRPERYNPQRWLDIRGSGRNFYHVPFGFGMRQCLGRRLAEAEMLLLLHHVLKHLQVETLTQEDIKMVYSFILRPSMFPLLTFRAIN

[4] = molecular target: T4, Cytochrome P450 11B2, mitochondrial (Homo sapiens, UniProt P19099); assay: Inhibition of human CYP11B2 expressed in hamster V79MZh cells using [1,2-3H]-11-deoxycorticosterone as substrate; format: cell-based
T4 sequence (P19099 whole entry): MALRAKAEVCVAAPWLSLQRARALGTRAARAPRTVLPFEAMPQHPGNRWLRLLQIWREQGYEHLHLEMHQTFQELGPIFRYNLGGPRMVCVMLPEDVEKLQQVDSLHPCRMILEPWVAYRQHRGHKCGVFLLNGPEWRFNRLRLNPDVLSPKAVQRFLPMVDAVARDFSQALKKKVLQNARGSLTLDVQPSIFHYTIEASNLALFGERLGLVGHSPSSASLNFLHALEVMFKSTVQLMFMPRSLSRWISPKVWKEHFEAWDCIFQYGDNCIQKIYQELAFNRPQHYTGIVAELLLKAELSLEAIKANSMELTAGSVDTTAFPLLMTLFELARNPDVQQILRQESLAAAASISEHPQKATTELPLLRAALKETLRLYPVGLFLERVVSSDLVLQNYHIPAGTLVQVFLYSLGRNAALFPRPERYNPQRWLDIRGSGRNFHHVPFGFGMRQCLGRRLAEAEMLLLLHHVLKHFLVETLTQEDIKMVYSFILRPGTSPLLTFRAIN

[5] = molecular target: T2, Steroid 17-alpha-hydroxylase/17,20 lyase; assay: Inhibition of human CYP17; procedure, shortened: as §1
[6] = molecular target: T4, Cytochrome P450 11B2, mitochondrial; assay: Inhibition of human CYP11B2

Chain of Cytochrome P450 3A4 (P08684 whole entry): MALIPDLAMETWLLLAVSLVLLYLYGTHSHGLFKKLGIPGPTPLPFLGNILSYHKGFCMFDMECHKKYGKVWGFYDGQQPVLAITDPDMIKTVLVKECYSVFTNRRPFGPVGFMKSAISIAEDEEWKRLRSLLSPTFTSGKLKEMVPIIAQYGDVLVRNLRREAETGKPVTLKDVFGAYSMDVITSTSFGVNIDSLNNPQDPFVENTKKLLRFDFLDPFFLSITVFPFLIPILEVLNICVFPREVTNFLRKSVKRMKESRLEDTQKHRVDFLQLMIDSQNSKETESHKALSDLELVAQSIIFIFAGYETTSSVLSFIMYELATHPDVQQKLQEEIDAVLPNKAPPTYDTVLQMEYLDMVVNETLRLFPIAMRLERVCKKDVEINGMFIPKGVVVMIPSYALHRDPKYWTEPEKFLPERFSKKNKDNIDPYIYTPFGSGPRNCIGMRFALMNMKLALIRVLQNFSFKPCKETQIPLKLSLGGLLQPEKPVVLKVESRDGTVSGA

Row | Structure (SMILES) | IC50 (Cytochrome P450 3A4) | IC50 (Aromatase) | Ratio IC50 (Homo sapiens) | inhibition at 2 µM [1] | IC50 [2] | IC50 [3] | IC50 [4] | IC50 [5] | IC50 [6]
1 | COc1ccc2ccc(-c3cccnc3)c(Cl)c2c1 | 3560 nM | > 2000 nM | 94 |  |  |  |  |  | 
2 | N#Cc1ccc(C2CCCc3cncn32)cc1 (stereo not drawn) [FADROZOLE] |  |  |  | < 5% |  |  |  |  | 
3 | Oc1ccc2ccc(-c3cncnc3)c(Cl)c2c1 | 2150 nM | > 2000 nM | 110 |  | 1520 nM | 2430 nM | 22 nM |  | 
4 | COc1ccc2ccc(-c3cncc4ccccc34)c(Cl)c2c1 | > 10000 nM | > 2000 nM | 7 |  | 294 nM | 362 nM | 54 nM |  | 
5 | Oc1ccc2ccc(-c3cccnc3)c(Cl)c2c1F | > 10000 nM | > 2000 nM | 9 |  | 375 nM | 224 nM | 25 nM |  | 
6 | COc1ccc2ccc(-c3cccnc3)c(F)c2c1 | > 10000 nM | > 2000 nM | 95 |  | 106 nM | 1610 nM | 17 nM |  | 
7 | Oc1cncc(-c2ccc3ccc(O)cc3c2Cl)c1 | 5050 nM | > 2000 nM | 104 |  | 16 nM | 2820 nM | 27 nM |  | 
8 | COc1ccc2ccc(-c3cncc(O)c3)c(Cl)c2c1 | 6720 nM | > 2000 nM | 546 |  | 11 nM | 7100 nM | 13 nM |  | 
9 | Oc1ccc2ccc(-c3cncc(F)c3)c(Cl)c2c1 | 3580 nM | > 2000 nM | 15 |  | 525 nM | 450 nM | 33 nM |  | 
10 | COc1cncc(-c2ccc3ccc(OC)cc3c2Cl)c1 | > 10000 nM | > 2000 nM | 19 |  | 94 nM | 447 nM | 24 nM |  | 
11 | COc1ccc2ccc(-c3cncc(F)c3)c(Cl)c2c1 | > 10000 nM | > 2000 nM | 37 |  | 454 nM | 1410 nM | 38 nM |  | 
12 | Oc1ccc2ccc(-c3cncc4ccccc34)c(Cl)c2c1 | 1740 nM | > 2000 nM | 4 |  | 1030 nM | 238 nM | 66 nM |  | 
13 | COc1ccc2ccc(-c3cccnc3)c(Cl)c2c1F | 1010 nM | > 2000 nM | 104 |  | 147 nM | 2930 nM | 28 nM |  | 
14 | COc1cncc(-c2ccc3ccc(O)cc3c2Cl)c1 | 4200 nM | > 2000 nM | 16 |  | 185 nM | 245 nM | 15 nM |  | 
15 | Oc1ccc2ccc(-c3cccnc3)c(F)c2c1 | 1260 nM | > 2000 nM | 39 |  | 523 nM | 1160 nM | 30 nM |  | 
16 | c1cncc(-c2ccc3ccccc3c2)c1 |  |  |  |  |  |  |  | 3000 nM | 
17 | Oc1ccc2ccc(-c3cccnc3)c(Cl)c2c1 | 1760 nM | > 2000 nM | 9 |  | 64 nM | 235 nM | 26 nM |  | 
18 | COc1ccc2ccc(-c3cccnc3)cc2c1 |  | > 2000 nM |  |  |  |  |  | 721 nM | 68 nM
19 | COc1ccc2ccc(-c3cncnc3)c(Cl)c2c1 | > 10000 nM | > 2000 nM | 170 |  | 632 nM | 12300 nM | 72 nM |  | 
